Experimental data: PMC9444296 (Investigative Radiology, 2022)
“Also recorded” adds a separate entry of the source.

Key:
[1] = Plasma protein binding, dog plasma; format: in vitro ADME; details: 37°C, 3 min, 10 kDa ultrafiltration, Gd by ICP-OES, n = 4
Outline: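 Test compound at 50, 80 or 110 μM was incubated with human, dog or rat plasma (alongside HSA 40 mg/mL and PBS) at 37°C for 3 min. Mixtures were kept overnight and centrifuged to remove insolubles. Gd was measured by ICP-OES, and the binding ratio was taken as bound over total concentration.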

[2] = tested on: SD rats; experiment: Single and repeated dose toxicity and toxicokinetics in SD rats; format: in vivo, rat; details: for NOAEL: SD rats; for accumulation ratio AUC0–24h (D14)/AUC0–24h (D1) of Gd: 14 days
Outline: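 GLP study in SD rats aged 6–7 weeks (M 200–246 g, F 175–224 g). […] Clinical observation, organ weights and macro/microscopic histopathology were done. Plasma exposure (AUC0–24h, C0) was taken on D1 and D14, with accumulation ratio AUC0–24h(D14)/AUC0–24h(D1) of Gd.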

ZD2-N3-Gd(HP-DO3A) [MT218]
binding ratio to plasma proteins ([1]; 50 μM): 29.10%
binding ratio to plasma proteins ([1]; 80 μM): 26.91%
binding ratio to plasma proteins ([1]; 110 μM): 48.44%
NOAEL ([2]; repeated daily IV dose for 14 days): 0.46 mmol/kg/day
NOAEL ([2]; single IV dose): 1.39 mmol/kg
accumulation ratio AUC0–24h (D14)/AUC0–24h (D1) of Gd ([2]; female rats, high dose 1.39 mmol/kg/d IV): 1.22
accumulation ratio AUC0–24h (D14)/AUC0–24h (D1) of Gd ([2]; female rats, low dose 0.15 mmol/kg/d IV): 1.41
accumulation ratio AUC0–24h (D14)/AUC0–24h (D1) of Gd ([2]; female rats, medium dose 0.46 mmol/kg/d IV): 1.61
accumulation ratio AUC0–24h (D14)/AUC0–24h (D1) of Gd ([2]; male rats, high dose 1.39 mmol/kg/d IV): 1.31
accumulation ratio AUC0–24h (D14)/AUC0–24h (D1) of Gd ([2]; male rats, low dose 0.15 mmol/kg/d IV): 1.52
accumulation ratio AUC0–24h (D14)/AUC0–24h (D1) of Gd ([2]; male rats, medium dose 0.46 mmol/kg/d IV): 1.49
mortality or moribundity ([2]; rats, any dose group, up to 1.39 mmol/kg/d): no mortality or morbidity; also recorded: No mortality or moribundity
clinical observations (body weight, food consumption, temperature, ophthalmoscopy, hematology, coagulation, clinical chemistry, urinalysis) ([2]; rats, any dose level): No MT218-related changes
pathological findings ([2]; rats, low and medium repeated-dosing groups (0.15, 0.46 mmol/kg/d)): No such abnormality
pathological findings ([2]; rats, single dose 1.39 mmol/kg): no MT218-related macroscopic and microscopic abnormality
